Measurements gathered from unrelated publications.
Lines come from different studies, so protocols differ. ≈ marks a conversion by molar mass, not a printed value.

CNC(C)C1CCC(N)C(OC2C(N)CC(N)C(OC3OCC(C)(O)C(NC)C3O)C2O)O1 (stereo not drawn) gave an MBC of 4000 µM (≈ 1910 µg/mL) (Escherichia coli; microbial killing, broth dilution; ATCC25922; 24 h).
CC(=O)NC[C@H]1CN(c2ccc(N3CCOCC3)c(F)c2)C(=O)O1 has an MIC of 2 µg/mL (Staphylococcus aureus; microbial growth, agar dilution; ATCC29213).
The MIC of CC1(C)S[C@@H]2[C@H](NC(=O)[C@H](N)c3ccccc3)C(=O)N2[C@H]1C(=O)O is reported as 1.35 µM (Micrococcus luteus; microbial growth, broth dilution; ATCC4698).
O=C1C(=O)c2cccnc2-c2ncccc21 gave an EC50 of 25.6 µM (Angiostrongylus cantonensis; parasite motility; 24 h, larva).
The inhibition zone of CCOC(=O)/C=C1/SC(N/N=C/c2c(-c3ccc(F)cc3)nc3ncccn23)=NC1=O is reported as 10 mm (Escherichia coli; microbial growth, well diffusion; ATCC25922; 100 µg/mL).
With CCS(=O)(=O)Oc1cc(C=NNC(=O)CSc2nc3c(C)cccc3c(=O)n2-c2ccccc2)ccc1OC the inhibition zone was 3 mm (Staphylococcus aureus; microbial growth, well diffusion; MRSA; 20 µg/mL).
O=c1cc(Nc2ccccc2)c2ccccc2o1 has an MIC90 of 9 µg/mL (≈ 37.9 µM) (Escherichia coli; microbial growth, broth dilution).
For CN[C@H](CC(C)C)C(=O)N[C@H]1C(=O)N[C@@H](CC(N)=O)C(=O)N[C@H]2C(=O)N[C@H]3C(=O)N[C@H](C(=O)N[C@H](C(=O)O)c4cc(O)cc(O)c4-c4cc3ccc4O)[C@H](O)c3ccc(c(Cl)c3)Oc3cc2cc(c3O[C@@H]2O[C@H](CO)[C@@H](O)[C@H](O)[C@H]2O[C@H]2C[C@](C)(N)[C@H](O)[C@H](C)O2)Oc2ccc(cc2Cl)[C@H]1O, the MIC was 1 µg/mL (Staphylococcus aureus; microbial growth, agar dilution; ATCC29213).
With CCCS(=O)(=O)Oc1ccc(C=NNC(=O)CSc2nc3c(C)cccc3c(=O)n2-c2ccccc2)cc1 the inhibition zone was 2 mm (Staphylococcus aureus; microbial growth, well diffusion; MRSA; 20 µg/mL).
